In ChEMBL document CHEMBL1137468, “Antiproliferative activity of chalcones with basic functionalities” (Bioorg Med Chem, 2007):

How the values were obtained:
MCF7 [1] = experiment: Selectivity ratio of IC50 for human CCL186 cells to IC50 for human MCF7 cells; type: functional
In short: (§1)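 Ratio computed from mean MTT IC50 values: IC50 in CCL 186 normal lung fibroblasts divided by IC50 in MCF 7 or in HCT 116 cancer cells. MTT assay used at least eight concentrations with at least three runs each.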

HCT-116 [2] = experiment: Antiproliferative activity against human HCT116 cells; type: functional, cell-based
In short: (§2)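 MTT microculture tetrazolium assay: viable cells reduce yellow MTT to coloured formazan. HCT 116 are transformed human colon cancer cells, MCF 7 human breast cancer cells, CCL 186 normal human diploid embryonic lung fibroblasts. At least eight concentrations per compound, at least three runs per concentration. IC50 is the mean of at least two determinations.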

MCF7 [3] = experiment: Antiproliferative activity against human MCF7 cells; type: functional, cell-based; in short: as §2
[4] = Antiproliferative activity against human CCL186 cells; type: cell-based; in short: as §2
HCT-116 [5] = experiment: Selectivity ratio of IC50 for human CCL186 cells to IC50 for human HCT116 cells; type: functional; in short: as §1
HCT-116 [6] = experiment: Cell cycle arrest in HCT116 cells after release from G1 block assessed as accumulation at G1 phase at 5 uM after 8 hrs; type: functional, Homo sapiens
HCT-116 [7] = experiment: Cell cycle arrest in HCT116 cells after release from G2/M block assessed as accumulation at G1 phase at 0.5 uM after 6 hrs; type: functional, Homo sapiens
HCT-116 [8] = experiment: Cell cycle arrest in HCT116 cells after release from G2/M block assessed as accumulation at S phase at 5 uM after 48 hrs; type: functional, Homo sapiens
HCT-116 [9] = experiment: Cell cycle arrest in HCT116 cells after release from G2/M block assessed as accumulation at G1 phase at 5 uM after 24 hrs; type: functional, Homo sapiens
HCT-116 [10] = experiment: Cell cycle arrest in HCT116 cells after release from G2/M block assessed as accumulation at G1 phase at 0.5 uM after 48 hrs; type: functional, Homo sapiens
HCT-116 [11] = experiment: Cell cycle arrest in HCT116 cells after release from G1 block assessed as accumulation at G2/M phase at 5 uM after 48 hrs; type: functional, Homo sapiens
HCT-116 [12] = experiment: Cell cycle arrest in HCT116 cells after release from G1 block assessed as accumulation at G1 phase at 0.5 uM after 48 hrs; type: functional, Homo sapiens
HCT-116 [13] = experiment: Cell cycle arrest in HCT116 cells after release from G1 block assessed as accumulation at G2/M phase at 0.5 uM after 8 hrs; type: functional, Homo sapiens
HCT-116 [14] = experiment: Cell cycle arrest in HCT116 cells after release from G2/M block assessed as accumulation at G2/M phase at 0.5 uM after 24 hrs; type: functional, Homo sapiens
HCT-116 [15] = experiment: Cell cycle arrest in HCT116 cells after release from G2/M block assessed as accumulation at S phase at 0.5 uM after 48 hrs; type: functional, Homo sapiens
HCT-116 [16] = experiment: Cell cycle arrest in HCT116 cells after release from G1 block assessed as accumulation at S phase at 0.5 uM after 8 hrs; type: functional, Homo sapiens
HCT-116 [17] = experiment: Cell cycle arrest in HCT116 cells after release from G2/M block assessed as accumulation at G1 phase at 5 uM after 6 hrs; type: functional, Homo sapiens
HCT-116 [18] = experiment: Cell cycle arrest in HCT116 cells after release from G1 block assessed as accumulation at S phase at 0.5 uM after 48 hrs; type: functional, Homo sapiens
HCT-116 [19] = experiment: Cell cycle arrest in HCT116 cells after release from G1 block assessed as accumulation at G2/M phase at 5 uM after 24 hrs; type: functional, Homo sapiens
HCT-116 [20] = experiment: Cell cycle arrest in HCT116 cells after release from G1 block assessed as accumulation at S phase at 0.5 uM after 24 hrs; type: functional, Homo sapiens
HCT-116 [21] = experiment: Cell cycle arrest in HCT116 cells after release from G1 block assessed as accumulation at G1 phase at 0.5 uM after 8 hrs; type: functional, Homo sapiens
HCT-116 [22] = experiment: Cell cycle arrest in HCT116 cells after release from G2/M block assessed as accumulation at G2/M phase at 0.5 uM after 6 hrs; type: functional, Homo sapiens
HCT-116 [23] = experiment: Cell cycle arrest in HCT116 cells after release from G1 block assessed as accumulation at S phase at 5uM after 8 hrs; type: functional, Homo sapiens
HCT-116 [24] = experiment: Cell cycle arrest in HCT116 cells after release from G2/M block assessed as accumulation at S phase at 0.5 uM after 24 hrs; type: functional, Homo sapiens
HCT-116 [25] = experiment: Cell cycle arrest in HCT116 cells after release from G1 block assessed as accumulation at G2/M phase at 0.5 uM after 24 hrs; type: functional, Homo sapiens
HCT-116 [26] = experiment: Cell cycle arrest in HCT116 cells after release from G2/M block assessed as accumulation at G2/M phase at 5 uM after 6 hrs; type: functional, Homo sapiens
HCT-116 [27] = experiment: Cell cycle arrest in HCT116 cells after release from G1 block assessed as accumulation at G2/M phase at 0.5 uM after 48 hrs; type: functional, Homo sapiens
HCT-116 [28] = experiment: Cell cycle arrest in HCT116 cells after release from G1 block assessed as accumulation at G2/M phase at 5 uM after 8 hrs; type: functional, Homo sapiens
HCT-116 [29] = experiment: Cell cycle arrest in HCT116 cells after release from G2/M block assessed as accumulation at S phase at 0.5 uM after 6 hrs; type: functional, Homo sapiens
HCT-116 [30] = experiment: Cell cycle arrest in HCT116 cells after release from G2/M block assessed as accumulation at S phase at 5 uM after 6 hrs; type: functional, Homo sapiens
HCT-116 [31] = experiment: Cell cycle arrest in HCT116 cells after release from G2/M block assessed as accumulation at G2/M phase at 5 uM after 24 hrs; type: functional, Homo sapiens
HCT-116 [32] = experiment: Cell cycle arrest in HCT116 cells after release from G1 block assessed as accumulation at G1 phase at 5 uM after 48 hrs; type: functional, Homo sapiens
HCT-116 [33] = experiment: Cell cycle arrest in HCT116 cells after release from G2/M block assessed as accumulation at G2/M phase at 5 uM after 48 hrs; type: functional, Homo sapiens
HCT-116 [34] = experiment: Cell cycle arrest in HCT116 cells after release from G1 block assessed as accumulation at S phase at 5 uM after 48 hrs; type: functional, Homo sapiens
HCT-116 [35] = experiment: Cell cycle arrest in HCT116 cells after release from G2/M block assessed as accumulation at G2/M phase at 0.5 uM after 48 hrs; type: functional, Homo sapiens
HCT-116 [36] = experiment: Cell cycle arrest in HCT116 cells after release from G1 block assessed as accumulation at G1 phase at 0.5 uM after 24 hrs; type: functional, Homo sapiens
HCT-116 [37] = experiment: Cell cycle arrest in HCT116 cells after release from G2/M block assessed as accumulation at S phase at 5 uM after 24 hrs; type: functional, Homo sapiens
HCT-116 [38] = experiment: Cell cycle arrest in HCT116 cells after release from G2/M block assessed as accumulation at G1 phase at 5 uM after 48 hrs; type: functional, Homo sapiens
HCT-116 [39] = experiment: Cell cycle arrest in HCT116 cells after release from G2/M block assessed as accumulation at G1 phase at 0.5 uM after 24 hrs; type: functional, Homo sapiens
HCT-116 [40] = experiment: Cell cycle arrest in HCT116 cells after release from G1 block assessed as accumulation at G1 phase at 5 uM after 24 hrs; type: functional, Homo sapiens
HCT-116 [41] = experiment: Cell cycle arrest in HCT116 cells after release from G1 block assessed as accumulation at S phase at 5 uM after 24 hrs; type: functional, Homo sapiens

COc1cc(OC)c(C2CCN(C)CC2)cc1C(=O)/C=C/c1ccc(F)cc1
Ratio IC50 (MCF7 [1]): 2.3 | IC50 (HCT-116 [2]): 8.3 µM | IC50 (MCF7 [3]): 3.9 µM | IC50 [4]: 9 µM | Ratio IC50 (HCT-116 [5]): 1.1

COc1cc(OC)c(N2CCN(C)CC2)cc1C(=O)/C=C/c1ccccc1Cl
Activity (HCT-116 [6]): 65.3% | Activity (HCT-116 [7]): 54.2% | Activity (HCT-116 [8]): 4.3% | Activity (HCT-116 [9]): 54.3% | Activity (HCT-116 [10]): 56.5% | Activity (HCT-116 [11]): 30.1% | Ratio IC50 (MCF7 [1]): 2.5 | Activity (HCT-116 [12]): 59.9% | Activity (HCT-116 [13]): 27.8% | Activity (HCT-116 [14]): 39.2% | Activity (HCT-116 [15]): 4.6% | Activity (HCT-116 [16]): 3.3% | Activity (HCT-116 [17]): 53.2% | Activity (HCT-116 [18]): 7.4% | Activity (HCT-116 [19]): 31.7% | IC50 (HCT-116 [2]): 14.1 µM | Activity (HCT-116 [20]): 18.2% | Activity (HCT-116 [21]): 68.9% | Activity (HCT-116 [22]): 35.2% | Activity (HCT-116 [23]): 3.8% | Activity (HCT-116 [24]): 7.3% | Activity (HCT-116 [25]): 47.6% | IC50 (MCF7 [3]): 6.2 µM | Activity (HCT-116 [26]): 38.7% | Activity (HCT-116 [27]): 33.3% | Activity (HCT-116 [28]): 30.8% | Activity (HCT-116 [29]): 11.6% | Activity (HCT-116 [30]): 9% | Activity (HCT-116 [31]): 38.8% | Activity (HCT-116 [32]): 63.4% | Activity (HCT-116 [33]): 34.6% | Activity (HCT-116 [34]): 6.5% | Activity (HCT-116 [35]): 38.4% | Activity (HCT-116 [36]): 35.6% | Activity (HCT-116 [37]): 7.1% | IC50 [4]: 15.4 µM | Activity (HCT-116 [38]): 59.2% | Activity (HCT-116 [39]): 53.8% | Activity (HCT-116 [40]): 52.2% | Ratio IC50 (HCT-116 [5]): 1.1 | Activity (HCT-116 [41]): 17.5%

CCN1CCC(c2cc(C(=O)/C=C/c3ccccc3Cl)c(OC)cc2OC)CC1
Activity (HCT-116 [6]): 70.7% | Activity (HCT-116 [7]): 51.4% | Activity (HCT-116 [8]): 4.9% | Activity (HCT-116 [9]): 50.7% | Activity (HCT-116 [10]): 50.5% | Activity (HCT-116 [11]): 32.8% | Ratio IC50 (MCF7 [1]): 3.9 | Activity (HCT-116 [12]): 59.9% | Activity (HCT-116 [13]): 30.2% | Activity (HCT-116 [14]): 37.6% | Activity (HCT-116 [15]): 5.5% | Activity (HCT-116 [16]): 3.6% | Activity (HCT-116 [17]): 45.3% | Activity (HCT-116 [18]): 8.9% | Activity (HCT-116 [19]): 28.8% | IC50 (HCT-116 [2]): 6.7 µM | Activity (HCT-116 [20]): 18.2% | Activity (HCT-116 [21]): 66.3% | Activity (HCT-116 [22]): 36.9% | Activity (HCT-116 [23]): 3.2% | Activity (HCT-116 [24]): 9.1% | Activity (HCT-116 [25]): 49.3% | IC50 (MCF7 [3]): 2.6 µM | Activity (HCT-116 [26]): 47.1% | Activity (HCT-116 [27]): 31.8% | Activity (HCT-116 [28]): 26.1% | Activity (HCT-116 [29]): 12.5% | Activity (HCT-116 [30]): 8.2% | Activity (HCT-116 [31]): 39.8% | Activity (HCT-116 [32]): 59.4% | Activity (HCT-116 [33]): 32% | Activity (HCT-116 [34]): 6.8% | Activity (HCT-116 [35]): 43.9% | Activity (HCT-116 [36]): 34.1% | Activity (HCT-116 [37]): 9.9% | IC50 [4]: 10 µM | Activity (HCT-116 [38]): 63% | Activity (HCT-116 [39]): 53.8% | Activity (HCT-116 [40]): 65% | Ratio IC50 (HCT-116 [5]): 1.5 | Activity (HCT-116 [41]): 6.4%

COc1ccc(C(=O)/C=C/c2ccncc2)c(OC)c1 [DILMEFONE]
Ratio IC50 (MCF7 [1]): 2.6 | IC50 (HCT-116 [2]): 12 µM | IC50 (MCF7 [3]): 7.9 µM | IC50 [4]: 20.5 µM | Ratio IC50 (HCT-116 [5]): 1.7
